Consider 97 molecules from ChEMBL document CHEMBL4513216, “Probing the Open Global Health Chemical Diversity Library for Multistage-Active Starting Points for Next-Generation Antimalarials” (ACS Infect Dis, 2020).

This data set in a line: Toxicity liver stage against HepG2, at 10uM. The note with it: human, HepG2-A16-CD81EGFP cells; read-out: INHIBITION
The format is cell-based. Further details: test concentration 10 uM, cell line HepG2-A16-CD81EGFP. In outline:
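Uninfected HepG2-A16-CD81EGFP cells, 3 × 10^3 per well, 1536-well, plated on prespotted compound at 10 μM final, parasite-free screening media added to match infected plates; puromycin 10 μM positive, DMSO 0.5% negative; run in parallel with 48 h PbLuc assay at 37 °C, 5% CO2; viability by CellTiter-Glo luminescence, normalized to controls.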
As to `O=C(c1cn(CC(=O)N2CCCCC2)c2ccccc12)C1CC1`, the cytotoxicity at 10 µM came to 9.14%.

For the molecule `FC(F)(F)c1ccc(-c2c[nH]c([C@@H]3COCCN3)n2)cc1`, the cytotoxicity at 10 µM came out at 1.05%.

With `CC(=O)N1CCN(C(=O)Cc2cnc(-c3c(Cl)cccc3Cl)s2)CC1`, the cytotoxicity at 10 µM worked out at 7.27%.

For the molecule `CC(C)NC(=O)c1csc(NC2CC2)n1`, the cytotoxicity at 10 µM is -2.72%.

Consider `CN1CCN(C(=O)c2cc3sccc3n2Cc2ccc(Cl)cc2)CC1`, for which the cytotoxicity at 10 µM is 1.05%.

Turning to `CC1CC(=O)c2cc(C(=O)N3CCOCC3)c(=O)[nH]c2C1` (configuration not stated), the cytotoxicity at 10 µM is -3.06%.

As to `COc1c[nH]c(C(=O)N2CCN(c3ccc(Cl)cc3)CC2)cc1=O`, the cytotoxicity at 10 µM turned out to be 4.42%.

In the case of `CC(=O)Nc1cnc(-n2ccnc2)nc1`, the cytotoxicity at 10 µM was -1.25%.

On to `O=C(NCCC(O)c1ccoc1)Nc1cccs1` (configuration not stated), for which the cytotoxicity at 10 µM is -2.55%.

For `O=C1[C@H]2CN(S(=O)(=O)c3cccs3)C[C@H]2CN1CC1CC1`, the cytotoxicity at 10 µM turned out to be 2%.

As to `O=C(NC1CC1)N1Cc2[nH]nc(COCC3CC3)c2C1`, the cytotoxicity at 10 µM was determined as 13.6%.

On to `Fc1cccnc1N1CCC2(CNCCC2(F)F)C1` (configuration not stated), for which the cytotoxicity at 10 µM is -7.15%.

On to `O=S(=O)(C1CC1)N1CCc2ncc(Cn3cncn3)n2CC1`, for which the cytotoxicity at 10 µM amounted to 3.62%.

In the case of `COc1ncnc2c1CCN(c1cccc(F)c1)CC2`, the cytotoxicity at 10 µM was found to be 10.7%.

Regarding `COCCO[C@H]1CCN(c2ccc(C)nn2)[C@H]1Cc1cnn(C)c1`, the cytotoxicity at 10 µM was 2.5%.

In the case of `CN(C)C(=O)C1OC2(CCN(C(=O)N(C)C)CC2)c2ccccc21` (configuration not stated), the cytotoxicity at 10 µM is 8.04%.

`COc1cc(Cl)c(C)cc1-n1nnc(C(=O)O)c1-c1ccncc1`: the cytotoxicity at 10 µM is 4.74%.

Turning to `O=C(COCC(=O)N1CCCCCC1)NCc1cccc(Br)c1`, the cytotoxicity at 10 µM worked out at 1.47%.

For `CCOc1cc(C(=O)n2cc(C)cn2)cc(OCC)c1OCC`, the cytotoxicity at 10 µM came out at 8.29%.

As for `c1cnc(CC2COCCN(C3CCCCC3)C2)cn1` (configuration not stated), the cytotoxicity at 10 µM is 0.514%.

`C=C(C)Cn1nc(C)c(CN2CCN(C3CCCCC3)C(=O)C2)c1C`: the cytotoxicity at 10 µM amounted to 4.59%.

For the molecule `Cc1nc(-c2c(C)noc2C)cc(C2CCN(CC(=O)N(C)C)CC2)n1`, the cytotoxicity at 10 µM was 5.84%.

As to `O=C(c1cncs1)N1CCOCC(Cc2ccccn2)C1` (configuration not stated), the cytotoxicity at 10 µM turned out to be 0.105%.

Consider `COC(=O)c1ncccc1N1CCN(C(=O)CN2CCOCC2)CC1`, for which the cytotoxicity at 10 µM was determined as 16.7%.

For `COc1nc(N2CCNCC2)ncc1Br`, the cytotoxicity at 10 µM is 5.2%.

For the molecule `CCc1noc(CSc2n[nH]c(-c3ccccn3)n2)n1`, the cytotoxicity at 10 µM was 5.49%.

On to `O=S(=O)(Cc1nc(C2CC2)no1)c1cc(F)ccc1F`, for which the cytotoxicity at 10 µM was found to be 7.81%.

With `CCS(=O)(=O)CCN1CCN(C2CCC(C(C)C)CC2)CC1` (configuration not stated), the cytotoxicity at 10 µM stood at 7.76%.

`O=C1CC2(CCSC2)C(=O)N1Cc1coc(-c2ccccc2)n1` (configuration not stated): the cytotoxicity at 10 µM was 5.57%.

Consider `NC(=O)c1ccc(NC(=O)c2ccncc2Cl)cn1`, for which the cytotoxicity at 10 µM came to 8.29%.

`Cc1noc(C)c1CNC(=O)Nc1ccc(N2CCOC2=O)cc1`: the cytotoxicity at 10 µM was -2.93%.

As to `COc1ccccc1CC1CCN(C(=O)CCc2ccccn2)CC1`, the cytotoxicity at 10 µM is -3.2%.

As to `CCOC(=O)c1nnc2ccccc2c1N1CCN(C(C)C)CC1`, the cytotoxicity at 10 µM is -1.54%.

As to `Cn1cc(C2CCCN2C(=O)Cc2coc(-c3ccccc3)n2)cn1` (configuration not stated), the cytotoxicity at 10 µM was 4.14%.

Turning to `Clc1cnccc1N1CCCC2(CCCOC2)C1` (configuration not stated), the cytotoxicity at 10 µM was -2.35%.

As to `Cc1ccc(C(=O)NC2CCN(Cc3nc(C(C)C)no3)CC2)s1`, the cytotoxicity at 10 µM is 3.82%.

As to `CCN(CC1CCOC1)C(=O)c1ccc(N(C)C)cc1F` (configuration not stated), the cytotoxicity at 10 µM amounted to 3.54%.

For the molecule `Cc1ccc(CNC(=O)NC(C)CN2CCOCC2)s1` (configuration not stated), the cytotoxicity at 10 µM is -14.1%.

As to `Cc1cnn(CC2CCCN2C(=O)Cc2c(C)noc2Cl)c1` (configuration not stated), the cytotoxicity at 10 µM was found to be 0.471%.

Consider `COc1ccccc1S(=O)(=O)CCOC(C)C`, for which the cytotoxicity at 10 µM came out at 6.24%.

In the case of `CCN(Cc1ccoc1)C(=O)c1cc(S(N)(=O)=O)c(C)o1`, the cytotoxicity at 10 µM is -2.98%.

With `CCOC(C(=O)N1CCn2c(nnc2C(C)C)C1)c1ccccc1` (configuration not stated), the cytotoxicity at 10 µM was 3.84%.

As to `O=C(NCCNc1ccccn1)NCC1CCS(=O)(=O)C1` (configuration not stated), the cytotoxicity at 10 µM was 1.48%.

Regarding `COCCN(C)S(=O)(=O)c1cc(C)cc(F)c1`, the cytotoxicity at 10 µM was 3.49%.

As to `COCCC1(CNC(=O)NCC2CCCS2)CCCC1` (configuration not stated), the cytotoxicity at 10 µM was 0.96%.

For `O=C(Nc1cccnc1)NC(CCCO)c1ccccc1` (configuration not stated), the cytotoxicity at 10 µM is -4.4%.

`O=C1CCCc2[nH]c(=O)c(C(=O)N3CCc4ccccc4C3)cc21`: the cytotoxicity at 10 µM worked out at 14.6%.

Take `Cc1cccc(NS(=O)(=O)c2cc(C(=O)O)oc2C)c1`: the cytotoxicity at 10 µM was -9.15%.

Take `CO[C@H]1CC[C@H]2[C@H]1OCCN2C(=O)CCOc1ccccc1`: the cytotoxicity at 10 µM was -95%.

Regarding `CS(=O)(=O)NC[C@]12COC[C@H]1CN(C(=O)CC1CCCC1)C2`, the cytotoxicity at 10 µM is -101%.

With `Cc1cccc(CNC2CC(=O)N(Cc3cccc(F)c3)C2)c1` (configuration not stated), the cytotoxicity at 10 µM was found to be 1.22%.

Turning to `COc1cccc2c1OCC(NCCCOc1cccnc1)C2` (configuration not stated), the cytotoxicity at 10 µM stood at 1.52%.

`COc1ccc(Cc2nc3c([nH]2)CC(C)(C)CNC3=O)cc1OC`: the cytotoxicity at 10 µM is -3.04%.

As to `COCCN(C)C(C(=O)O)c1ccc(F)c(C)c1` (configuration not stated), the cytotoxicity at 10 µM turned out to be 1.87%.

With `O=C(C1CC12CCC2)N1CCC(n2cc(-c3ccsc3)nn2)CC1` (configuration not stated), the cytotoxicity at 10 µM was found to be 5.85%.

Consider `Cc1cc(C)n(CCCN(C)Cc2cn[nH]c2-c2ccc(F)cc2)n1`, for which the cytotoxicity at 10 µM stood at 2.09%.

For `Cc1nc(CN2CCCC23CCN(c2nc4ccccc4s2)CC3)co1`, the cytotoxicity at 10 µM was -1.99%.

Take `COc1cccc2c1OCCCN(Cc1ccc(C(N)=O)c(=O)[nH]1)C2`: the cytotoxicity at 10 µM came to 4.82%.

Consider `Cc1ccc(-c2nc(CC3CCN(C)CC3)no2)cc1N1CCNC1=O`, for which the cytotoxicity at 10 µM is -11.8%.

For `COCC(=O)N1CCC2(CC1)CC(=O)N(Cc1ccc(Cl)cc1)C2`, the cytotoxicity at 10 µM stood at 0.96%.

Consider `CC(C)n1ccnc1C1CCCN(c2ncccc2C(N)=O)C1` (configuration not stated), for which the cytotoxicity at 10 µM was -9.53%.

In the case of `N#Cc1cccc(NC2CC(=O)N(Cc3ccccc3Cl)C2)n1` (configuration not stated), the cytotoxicity at 10 µM was 4.37%.

As for `CCOCCC(=O)NCC1CCCO1` (configuration not stated), the cytotoxicity at 10 µM was found to be 6.56%.

Regarding `CC(C)[C@H]1CN(C(=O)CO)C[C@@H]1N(C)C`, the cytotoxicity at 10 µM stood at 7.1%.

Take `COCCN(C)CCN1CC2(CCN(C3CCNCC3)CC2)OC1=O`: the cytotoxicity at 10 µM is 1.64%.

Regarding `O=C(c1cccnc1N1CCN(Cc2ccoc2)CC1)N1CCCCC1`, the cytotoxicity at 10 µM is -3.68%.

Take `CCc1nc(CN(C)C2CCCN(c3cccnn3)C2)no1` (configuration not stated): the cytotoxicity at 10 µM is -5.87%.

For `Cc1noc(NC(=O)CCNC(=O)c2ccc(Br)cc2)n1`, the cytotoxicity at 10 µM came out at 0.449%.

`Cc1ccc(F)c(NS(=O)(=O)c2cc3c(c(C(=O)O)c2)OCCO3)c1`: the cytotoxicity at 10 µM is -5.32%.

Turning to `CCOc1cc(C(=O)N2CCCC(c3noc(C(C)C)n3)C2)ccn1` (configuration not stated), the cytotoxicity at 10 µM was -6.73%.

With `CCNc1cc2c(nn1)CCN(C(=O)c1c(C)noc1C)C2`, the cytotoxicity at 10 µM is -5.76%.

On to `CC(=O)N(Cc1ncc(C(C)C)o1)C1CCN(Cc2cc(C)no2)C1` (configuration not stated), for which the cytotoxicity at 10 µM was -5.89%.

As for `CC(=O)c1cccc(NC(=O)Cn2nc(-c3cccs3)oc2=O)c1`, the cytotoxicity at 10 µM came to 4.78%.

As to `COc1cccc(-n2nnc(C(=O)N3CCOC(C)C3)c2C)c1` (configuration not stated), the cytotoxicity at 10 µM was -9.95%.

As for `Cc1nn(C)c(C)c1C(=O)NCc1ccnc(OCC(F)(F)F)c1`, the cytotoxicity at 10 µM is -10.7%.

As for `N#Cc1cccnc1N1CCCN(C(=O)CCn2cncn2)CC1`, the cytotoxicity at 10 µM is 0.111%.

Regarding `CC1CN(C(=O)NCCNc2cnccn2)CCO1` (configuration not stated), the cytotoxicity at 10 µM turned out to be 5.31%.

With `Cc1nc(C)n(C2CCCN(C(=O)CCCOc3ccccc3)C2)n1` (configuration not stated), the cytotoxicity at 10 µM was -12.7%.

On to `COCc1nc(C(=O)NS(=O)(=O)c2ccc(C)cc2C)cs1`, for which the cytotoxicity at 10 µM is -4.35%.

Regarding `N#CC1(C(=O)N2CCN(c3nccs3)CC2)CCCCC1`, the cytotoxicity at 10 µM was -8.24%.

`CSCc1cccc(C(=O)N2CCN(CC(C)O)CC2)c1` (configuration not stated): the cytotoxicity at 10 µM was -5.31%.

In the case of `CN(CC(=O)N1CCCN(Cc2cscn2)CC1)c1cnccn1`, the cytotoxicity at 10 µM is -7.81%.

For the molecule `CC(C)(C)Nc1c(C2CCCN(C(=O)C3CC3)C2)nc2ccccn12` (configuration not stated), the cytotoxicity at 10 µM turned out to be 8.07%.

On to `O=C(C1CC1)N1CCC2(CCCN2Cc2ccc(F)cc2)CC1`, for which the cytotoxicity at 10 µM turned out to be 3.35%.

Take `CN(C)C[C@H]1OC[C@@H]2CCN(C(=O)Cc3cccs3)C[C@@H]21`: the cytotoxicity at 10 µM was 7.13%.

`Brc1cc(CNCc2nnc3n2CCC3)cs1`: the cytotoxicity at 10 µM was -6.22%.

`COc1cc(N2CCC3(CCCN3Cc3cnn(C)c3)CC2)ncn1`: the cytotoxicity at 10 µM was 6.5%.

For the molecule `CC(C)CN1CC[C@@H]2[C@@H]1CCN2S(=O)(=O)c1cn(C)cn1`, the cytotoxicity at 10 µM came out at 7.86%.

As to `Fc1cccnc1O[C@@H]1CN(Cc2ccccn2)[C@@H]2CCCO[C@@H]21`, the cytotoxicity at 10 µM was 1.71%.

In the case of `Cc1ncnc2c1CCN(C(=O)Cc1ccccn1)CC2`, the cytotoxicity at 10 µM was 8.12%.

Consider `CCN1C[C@H]2C3(CCN(S(=O)(=O)CC)CC3)CC[C@@]2(C(=O)N(C)C)C1`, for which the cytotoxicity at 10 µM amounted to 2.84%.

On to `CN1CCC2(CC1)C(=O)N(CC1CC1)c1ccccc12`, for which the cytotoxicity at 10 µM is 3.21%.

Turning to `CNC(=O)CN1CCO[C@H]2CN(CC3CCOCC3)C[C@H]21`, the cytotoxicity at 10 µM was determined as 12.5%.

Take `O=C(NC1CC1)N1CCCC2(CCCCN2)C1` (configuration not stated): the cytotoxicity at 10 µM stood at 8.77%.

Take `CCc1cc(NC2CCC(N)CC2)n2nc(C)c(C)c2n1` (configuration not stated): the cytotoxicity at 10 µM was -4.33%.

For `O=C(CC1[C@H]2CN(c3ncccn3)C[C@@H]12)Nc1cccnc1` (some centres not stated), the cytotoxicity at 10 µM is -1.55%.

On to `CSc1ncc(C(=O)N2C[C@@H]3CC[C@H]2CN(c2ncccn2)C3)cn1`, for which the cytotoxicity at 10 µM was found to be 1.26%.
